This note sets out measurements from PMC2943143 (Biochemical pharmacology, 2010).

The experiment deals with calf thymus double-stranded DNA (dsDNA). Briefly: Thermal transition of DNA. The settings on record: 15 μM compound, calf thymus dsDNA 6 μg/ml, pH 7.0. Type of experiment: binding. A digest of the protocol: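 Calf thymus dsDNA (6 μg/ml) in 0.1 M sodium phosphate pH 7.0 with 1% DMSO was tested with or without test compound, with ethidium bromide as intercalator control. Samples were equilibrated at 78 °C for 10 min, then raised 1 °C every 2 min. Absorbance was recorded on a spectrophotometer with a thermoelectric cell holder, and compound-only absorbance was subtracted to give Tm.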

As to `CC[n+]1c(-c2ccccc2)c2cc(N)ccc2c2ccc(N)cc21` [ethidium bromide, reference compound], the “effect on melting temperature (Tm) / thermal transition of dsDNA” value is “clear shift of thermal transition”.
